The record followed here is ChEMBL document CHEMBL5108039, “Piperazine tethered bergenin heterocyclic hybrids: design, synthesis, anticancer activity, and molecular docking studies” (RSC Med Chem, 2022).

Calls of active or inactive are those of the source. No cut-off for these calls is given here.

The subject of data set [1] is CAL-27. Kind of data set: Induction of apoptosis in human CAL-27 cells assessed as necrotic cells at 42 uM incubated for 24 hrs by Annexin V-FITC/PI staining based flow cytometric analysis (reference value: 0.0 %). It counts as functional.
For data set [2], the system named is CAL-27. The data set is described as follows: Cell cycle arrest in human CAL-27 cells assessed as accumulation at S phase at 42 uM incubated for 24 hrs by flow cytometry (reference value: 3.6 %). It counts as functional. (In general: Flow cytometry measures light scatter and fluorescence of single cells or particles in a stream.)
Data set [3] has as its system CAL-27. Kind of data set: Induction of apoptosis in human CAL-27 cells assessed as necrotic cells at 21 uM incubated for 24 hrs by Annexin V-FITC/PI staining based flow cytometric analysis (reference value: 0.0 %). It counts as functional.
The test system of data set [4] is CAL-27. The data set is described as follows: Induction of apoptosis in human CAL-27 cells assessed as upregulation of Bax gene expression at 21 uM by qRT-PCR analysis. It counts as functional, cell-based. In short, it runs like this: (§1)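 CAL27 cells were treated with test agents at different concentrations. Relative mRNA levels of vimentin, E-cad, Nanog, Oct-4, Bax and Bcl-2 were then quantified by qRT-PCR as apoptosis, EMT and stemness markers.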
A general note: Real-time PCR tracks product formation cycle by cycle.

Data set [5] has as its system CAL-27. The data set is described as follows: Induction of apoptosis in human CAL-27 cells assessed as live cells at 42 uM incubated for 24 hrs by Annexin V-FITC/PI staining based flow cytometric analysis (reference value: 99.8 %). It counts as functional. In outline:
(§2)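 CAL27 cells were treated with vehicle, doxorubicin or test compounds at 10–63 μM, and apoptosis was assessed by annexin V–FITC/PI staining with flow cytometry. Cells were scored as live, early apoptotic, late apoptotic or necrotic. The vehicle was DMSO (0.01%).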

The test system of data set [6] is CAL-27. Kind of data set: Induction of apoptosis in human CAL-27 cells assessed as downregulation of Oct-4 gene expression at 21 uM by qRT-PCR analysis. It counts as functional, cell-based. In outline: (§3)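 CAL27 cells were treated with test compounds at several concentrations. Relative expression of vimentin, E-cad, Nanog, Oct-4, Bax and BcL-2 was measured by qRT-PCR against vehicle-treated control cells.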

In data set [7] the test system is CAL-27. The data set is described as follows: Induction of apoptosis in human CAL-27 cells assessed as late apoptotic cells at 42 uM incubated for 24 hrs by Annexin V-FITC/PI staining based flow cytometric analysis (reference value: 0.1 %). It counts as functional. The settings on record: in the assay text read “early apoptotic cells” for “late apoptotic cells”. In outline: as §2

For data set [8], the system named is CAL-27. The data set is described as follows: Induction of apoptosis in human CAL-27 cells assessed as early apoptotic cells at 21 uM incubated for 24 hrs by Annexin V-FITC/PI staining based flow cytometric analysis (reference value: 0.1 %). It counts as functional. In short, it runs like this: as §2
Data set [9] has as its system CAL-27. Kind of data set: Cell cycle arrest in human CAL-27 cells assessed as accumulation at G0/G1 phase at 21 uM incubated for 24 hrs by flow cytometry (reference value: 77.6 %). It counts as functional.
Data set [10] deals with CAL-27. Kind of data set: Induction of apoptosis in human CAL-27 cells assessed as downregulation of Nanog gene expression at 21 uM by qRT-PCR analysis. It counts as functional, cell-based. In short, it runs like this: as §3
Data set [11] deals with CAL-27. Kind of data set: Induction of apoptosis in human CAL-27 cells assessed as upregulation of E-cad gene expression at 42 uM by qRT-PCR analysis. It counts as functional, cell-based. In outline: as §1
Data set [12] concerns CAL-27. Kind of data set: Induction of apoptosis in human CAL-27 cells assessed as downregulation of BcL-2 gene expression at 21 uM by qRT-PCR analysis. It is filed as functional, cell-based. In outline: as §3
Data set [13] deals with CAL-27. Kind of data set: Induction of apoptosis in human CAL-27 cells assessed as live cells at 21 uM incubated for 24 hrs by Annexin V-FITC/PI staining based flow cytometric analysis (reference value: 99.8 %). It counts as functional. In outline: as §2
For data set [14], the system named is CAL-27. The data set is described as follows: Cytotoxicity against human CAL-27 cells assessed as cell growth inhibition. It counts as functional, cell-based. In short, it runs like this: (§4)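 Compounds were dissolved in sterile DMSO as 10 mg ml−1 stocks and tested for in vitro growth inhibition of human cancer cell lines. Doxorubicin was the standard drug and DMSO (0.01%) the vehicle control. IC50 values are reported as means.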

Data set [15] relates to CAL-27. The data set is described as follows: Induction of apoptosis in human CAL-27 cells assessed as upregulation of Bax gene expression at 42 uM by qRT-PCR analysis. It is filed as functional, cell-based. In short, it runs like this: as §1
Data set [16] concerns CAL-27. The data set is described as follows: Induction of apoptosis in human CAL-27 cells assessed as downregulation of Oct-4 gene expression at 42 uM by qRT-PCR analysis. It counts as functional, cell-based. In short, it runs like this: as §3
Data set [17] concerns CAL-27. The data set is described as follows: Induction of apoptosis in human CAL-27 cells assessed as downregulation of vimentin gene expression at 42 uM by qRT-PCR analysis. It is filed as functional, cell-based. In short, it runs like this:
as §3

The test system of data set [18] is CAL-27. Kind of data set: Induction of apoptosis in human CAL-27 cells assessed as early apoptotic cells at 42 uM incubated for 24 hrs by Annexin V-FITC/PI staining based flow cytometric analysis (reference value: 0.1 %). It is filed as functional. In outline: as §2
A further data set has as its system MCF7. The data set is described as follows: Cytotoxicity against human MCF7 cells assessed as cell growth inhibition. It is filed as functional, cell-based. In outline: as §4
Data set [19] deals with CAL-27. The data set is described as follows: Cell cycle arrest in human CAL-27 cells assessed as accumulation at G2/M phase at 21 uM incubated for 24 hrs by flow cytometry (reference value: 11.9 %). It counts as functional.
The nature of data set [20]: Cytotoxicity against human BEAS-2B cells assessed as cell growth inhibition. It counts as toxicity, cell-based. In short, it runs like this: (§5)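 Compounds were dissolved in sterile DMSO as 10 mg ml−1 stocks and tested in vitro for cytotoxicity in a cell-line panel, with DMSO (0.01%) as vehicle control and doxorubicin as standard. Mean IC50 values were reported, and the normal lung epithelial cells were tested up to 100 μM.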

The next data set concerns A549. The data set is described as follows: Cytotoxicity against human A549 cells assessed as cell growth inhibition. It is filed as functional, cell-based. In outline: as §5
Data set [21] relates to CAL-27. Kind of data set: Induction of apoptosis in human CAL-27 cells assessed as downregulation of Nanog gene expression at 42 uM by qRT-PCR analysis. It is filed as functional, cell-based. In outline: as §3
Data set [22] deals with CAL-27. Kind of data set: Induction of apoptosis in human CAL-27 cells assessed as downregulation of BcL-2 gene expression at 42 uM by qRT-PCR analysis. It is filed as functional, cell-based. In short, it runs like this:
as §3

Data set [23] deals with CAL-27. The data set is described as follows: Induction of apoptosis in human CAL-27 cells assessed as late apoptotic cells at 21 uM incubated for 24 hrs by Annexin V-FITC/PI staining based flow cytometric analysis (reference value: 0.1 %). It is filed as functional. In outline: as §2
Data set [24] has as its system CAL-27. Kind of data set: Induction of apoptosis in human CAL-27 cells assessed as upregulation of E-cad gene expression at 21 uM by qRT-PCR analysis. It counts as functional, cell-based. In outline: as §1
Data set [25] relates to CAL-27. The data set is described as follows: Cell cycle arrest in human CAL-27 cells assessed as accumulation at G0/G1 phase at 42 uM incubated for 24 hrs by flow cytometry (reference value: 77.6 %). It is filed as functional.
Data set [26] has as its system CAL-27. The data set is described as follows: Cell cycle arrest in human CAL-27 cells assessed as accumulation at G2/M phase at 42 uM incubated for 24 hrs by flow cytometry (reference value: 11.9 %). It is filed as functional.
Data set [27] has as its system CAL-27. Kind of data set: Cell cycle arrest in human CAL-27 cells assessed as accumulation at S phase at 21 uM incubated for 24 hrs by flow cytometry (reference value: 3.6 %). It counts as functional.
The test system of data set [28] is CAL-27. The data set is described as follows: Induction of apoptosis in human CAL-27 cells assessed as downregulation of vimentin gene expression at 21 uM by qRT-PCR analysis. It is filed as functional, cell-based. In short, it runs like this:
as §3

A further data set relates to HCT-15. The data set is described as follows: Cytotoxicity against human HCT-15 cells assessed as cell growth inhibition. It is filed as functional, cell-based. In short, it runs like this: as §4
The subject of the next data set is SCC-9. Kind of data set: Cytotoxicity against human SCC-9 cells assessed as cell growth inhibition. It is filed as functional, cell-based. In short, it runs like this:
as §4

As usually defined, the IC50 is the concentration that gives 50% inhibition. Regarding `COc1c(O)c(CN2CCN(S(=O)(=O)c3ccc(I)cc3)CC2)c2c(c1O)C1O[C@H](CO)[C@@H](O)[C@H](O)C1OC2=O` (stereo not given in full), the Activity in the data set with CAL-27 [1] was 2%; with CAL-27 [2] it was 1.9%; in the data set with CAL-27 [3] it was 1.1%; with CAL-27 [5], 94.6%; in the data set on CAL-27 [7], 1.7%; in the data set on CAL-27 [8], 1.1%. Moreover, the Activity is 83.3% with CAL-27 [9]; 97.1% in the data set on CAL-27 [13]; 1.7% in the data set with CAL-27 [18]; 12.6% with CAL-27 [19]; 0.7% in the data set on CAL-27 [23]; 83.7% in the data set with CAL-27 [25]. Also, the Activity in the data set on CAL-27 [26] is 11.5%; in the data set on CAL-27 [27] it was 3.5%. Also, the outcome in the data set on CAL-27 [4], in the data set with CAL-27 [6], in the data set with CAL-27 [10], in the data set on CAL-27 [11], with CAL-27 [12] and in the data set with CAL-27 [15] was Active. The outcome in the data set on CAL-27 [16], in the data set with CAL-27 [17], in the data set with CAL-27 [21], in the data set on CAL-27 [22], in the data set on CAL-27 [24] and in the data set on CAL-27 [28] was Active. Moreover, the IC50 was 41.6 µM in the data set on CAL-27 [14]; greater than 100 µM with MCF7; greater than 100 µM in [20]; greater than 100 µM in the data set with A549; greater than 100 µM in the data set with HCT-15; greater than 100 µM in the data set on SCC-9.

For the compound `COc1ccc(S(=O)(=O)N2CCN(Cc3c(O)c(OC)c(O)c4c3C(=O)OC3C4O[C@H](CO)[C@@H](O)[C@@H]3O)CC2)cc1` (stereo not given in full), the half-maximal inhibitory concentration (IC50) (with CAL-27 [14]; in the data set with MCF7; in data set [20]; in the data set with A549; with HCT-15; in the data set on SCC-9) was greater than 100 µM each time.

`COc1c(O)c(CN2CCN(CC(=O)Nc3nc4ccccc4s3)CC2)c2c(c1O)C1O[C@H](CO)[C@@H](O)[C@H](O)C1OC2=O` (stereo not given in full): the concentration for half-maximal inhibition (IC50) in the data set on CAL-27 [14] is 91.2 µM; with MCF7, greater than 100 µM; in data set [20] it was 97.3 µM; in the data set on A549, greater than 100 µM; in the data set with HCT-15, greater than 100 µM; with SCC-9, 64.8 µM.

As to `COc1c(O)c(CN2CCN(S(=O)(=O)c3ccc(OC(F)(F)F)cc3)CC2)c2c(c1O)C1O[C@H](CO)[C@@H](O)[C@H](O)C1OC2=O` (stereo not given in full), the IC50 (with CAL-27 [14]; in the data set with MCF7; in data set [20]; in the data set with A549; with HCT-15; in the data set with SCC-9) was greater than 100 µM in each case.
